Tests used:
[1] = Binding radioligand; design: species or system Caenorhabditis elegans
Method in brief: (§1)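 Competitive binding with [22,23-3H2]ivermectin as radioligand, displaced from an avermectin receptor preparation derived from the free-living nematode Caenorhabditis elegans.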

[2] = Displacement of ivermectin from avermectin receptor of Caenorhabditis elegans; method in brief: as §1
Spodoptera eridania [3] = test: Antiparasitic activity against Southern army worm; format: functional
Method in brief: (§2)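 Neonate southern armyworm (Spodoptera eridania) larvae placed on bean leaves treated with test compound.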

Tetranychus urticae [4] = test: Antiparasitic activity against Tetranychus urticae; format: functional
Method in brief: (§3)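 Two-spotted spider mite (Tetranychus urticae) infesting bean plants treated with test compound.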

[5] = test system: Trichostrongylus colubriformis; test: Antiparasitic activity against Trichostrongylus colubriformis; format: functional
Method in brief: (§4)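 Sheep nematode Trichostrongylus colubriformis tested in vivo in a gerbil infection model.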

Tetranychus urticae [6] = test: Antiparasitic activity against two-spotted spider mite Tetranychus urticae on bean plants; format: functional; method in brief: as §3
[7] = test system: Trichostrongylus colubriformis; test: Antiparasitic activity against sheep parasite Trichostrongylus colubriformis; conditions: in gerbil
Spodoptera eridania [8] = test: Antiparasitic activity against southern army worm Spodoptera eridania; format: functional; method in brief: as §2
[9] = test system: Trichostrongylus colubriformis; test: Antiparasitic activity against sheep parasite Trichostrongylus colubriformis; format: functional; method in brief: as §4

Row | Compound | Ki [1] | Ki [2] | ED90 (Spodoptera eridania [3]) | ED90 (Tetranychus urticae [4]) | ED90 [5] | ED90 (Tetranychus urticae [6]) | ED90 [7] | ED90 (Spodoptera eridania [8]) | ED90 [9]
1 | IVERMECTIN [listing 1 of 2 here] | 0.3 nM |  |  |  |  |  |  |  | 
2 | CC[C@H](C)[C@H]1O[C@]2(CC[C@@H]1C)C[C@@H]1C[C@@H](C/C=C(\C)[C@H](OCOCCOC)[C@@H](C)/C=C/C=C3\CO[C@@H]4[C@H](O)C(C)=C[C@@H](C(=O)O1)[C@]34O)O2 |  | 2.9 nM | >0.25 p.p.m. | 0.01 p.p.m. | < 0.1 mg/kg |  |  |  | 
3 | CC[C@H](C)[C@H]1O[C@]2(CC[C@@H]1C)C[C@@H]1C[C@@H](C/C=C(\C)[C@@H](OC)[C@@H](C)/C=C/C=C3\CO[C@@H]4[C@H](O)C(C)=C[C@@H](C(=O)O1)[C@]34O)O2 |  | 0.6 nM |  |  |  | 1 p.p.m. | 0.5 mg/kg |  | 
4 | CC[C@H](C)[C@H]1O[C@]2(CC[C@@H]1C)C[C@@H]1C[C@@H](C/C=C(C)/C=C(C)\C=C\C=C3/CO[C@@H]4[C@H](O)C(C)=C[C@@H](C(=O)O1)[C@]34O)O2 |  | 0.8 nM |  |  |  | >6.25 p.p.m. | > 2.5 mg/kg | >1 p.p.m. | 
5 | CC[C@H](C)[C@H]1O[C@]2(CC[C@@H]1C)C[C@@H]1C[C@@H](C/C=C(\C)C(=O)[C@@H](C)/C=C/C=C3\CO[C@@H]4[C@H](O)C(C)=C[C@@H](C(=O)O1)[C@]34O)O2 |  | 0.6 nM | >0.5 p.p.m. | 6.25 p.p.m. | 0.5 mg/kg |  |  |  | 
6 | CC[C@H](C)[C@H]1O[C@]2(CC[C@@H]1C)C[C@@H]1C[C@@H](C/C=C(\C)C[C@@H](C)/C=C/C=C3\CO[C@@H]4[C@H](O)C(C)=C[C@@H](C(=O)O1)[C@]34O)O2 |  | 0.9 nM |  |  |  | 0.05 p.p.m. | 0.06 mg/kg | 0.5 p.p.m. | 
7 | CC[C@H](C)[C@H]1O[C@]2(CC[C@@H]1C)C[C@@H]1C[C@@H](C/C=C(C)/C(=N\OC)[C@@H](C)/C=C/C=C3\CO[C@@H]4[C@H](O)C(C)=C[C@@H](C(=O)O1)[C@]34O)O2 | 0.3 nM |  |  |  |  | 0.05 p.p.m. | < 0.1 mg/kg | 0.5 p.p.m. | 
8 | CC[C@H](C)[C@H]1O[C@]2(CC[C@@H]1C)C[C@@H]1C[C@@H](C/C=C(\C)[C@@H](F)[C@@H](C)/C=C/C=C3\CO[C@@H]4[C@H](O)C(C)=C[C@@H](C(=O)O1)[C@]34O)O2 |  | 0.2 nM |  |  |  | 0.05 p.p.m. | < 0.1 mg/kg | >0.5 p.p.m. | 
9 | CC[C@H](C)[C@H]1O[C@]2(CC[C@@H]1C)C[C@@H]1C[C@@H](CC(O)/C(C)=C\[C@@H](C)/C=C/C=C3\CO[C@@H]4[C@H](O)C(C)=C[C@@H](C(=O)O1)[C@]34O)O2 (some centres not stated) | > 100 nM |  |  |  |  | >6.25 p.p.m. |  |  | 
10 | CC[C@H](C)[C@H]1O[C@]2(CC[C@@H]1C)C[C@@H]1C[C@@H](C/C=C(\C)[C@H](F)[C@@H](C)/C=C/C=C3\CO[C@@H]4[C@H](O)C(C)=C[C@@H](C(=O)O1)[C@]34O)O2 |  | 0.3 nM |  |  |  | 0.01 p.p.m. | < 0.1 mg/kg | 0.5 p.p.m. | 
11 | CC[C@H](C)[C@H]1O[C@]2(CC[C@@H]1C)C[C@@H]1C[C@@H](C/C=C(\C)[C@H](Cl)[C@@H](C)/C=C/C=C3\CO[C@@H]4[C@H](O)C(C)=C[C@@H](C(=O)O1)[C@]34O)O2 |  | 1 nM | 0.5 p.p.m. | 0.25 p.p.m. | 0.1 mg/kg |  |  |  | 
12 | CC[C@H](C)[C@H]1O[C@]2(CC[C@@H]1C)C[C@@H]1C[C@@H](CC(N3CCOCC3)/C(C)=C\[C@@H](C)/C=C/C=C3\CO[C@@H]4[C@H](O)C(C)=C[C@@H](C(=O)O1)[C@]34O)O2 (some centres not stated) |  | > 100 nM |  |  |  | 6.25 p.p.m. | > 2.5 mg/kg |  | 
13 | CC[C@H](C)[C@H]1O[C@]2(CC[C@@H]1C)C[C@@H]1C[C@@H](C/C=C(\C)[C@@H](N)[C@@H](C)/C=C/C=C3\CO[C@@H]4[C@H](O)C(C)=C[C@@H](C(=O)O1)[C@]34O)O2 |  | > 100 nM |  |  |  | >0.1 p.p.m. | 0.5 mg/kg | >1 p.p.m. | 
14 | IVERMECTIN [listing 2 of 2 here] |  |  |  |  |  | 0.05 p.p.m. |  | 8 p.p.m. | 0.05 mg/kg
15 | CC[C@H](C)[C@H]1O[C@]2(CC[C@@H]1C)C[C@@H]1C[C@@H](CC(N(C)C(C)=O)/C(C)=C\[C@@H](C)/C=C/C=C3\CO[C@@H]4[C@H](O)C(C)=C[C@@H](C(=O)O1)[C@]34O)O2 (some centres not stated) | > 100 nM |  |  |  |  | >6.25 p.p.m. | > 2.5 mg/kg |  | 
16 | CC[C@H](C)[C@H]1O[C@]2(CC[C@@H]1C)C[C@@H]1C[C@@H](C/C=C(\C)[C@@H](OCOCCOC)[C@@H](C)/C=C/C=C3\CO[C@@H]4[C@H](O)C(C)=C[C@@H](C(=O)O1)[C@]34O)O2 |  | 2.7 nM | <1 p.p.m. | 0.05 p.p.m. | > 0.1 mg/kg |  |  |  | 
17 | CC[C@H](C)[C@H]1O[C@]2(CC[C@@H]1C)C[C@@H]1C[C@@H](C/C=C(\C)[C@H](O)[C@@H](C)/C=C/C=C3\CO[C@@H]4[C@H](O)C(C)=C[C@@H](C(=O)O1)[C@]34O)O2 |  | 2 nM |  |  |  | 0.05 p.p.m. | < 0.5 mg/kg | >8 p.p.m. | 
18 | CC[C@H](C)[C@H]1O[C@]2(CC[C@@H]1C)C[C@@H]1C[C@@H](C/C=C(\C)[C@@H](Cl)[C@@H](C)/C=C/C=C3\CO[C@@H]4[C@H](O)C(C)=C[C@@H](C(=O)O1)[C@]34O)O2 |  |  | <1 p.p.m. | >0.1 p.p.m. | < 0.1 mg/kg |  |  |  | 
19 | CC[C@H](C)[C@H]1O[C@]2(CC[C@@H]1C)C[C@@H]1C[C@@H](C/C=C(\C)[C@@H](O)[C@@H](C)/C=C/C=C3\CO[C@@H]4[C@H](O)C(C)=C[C@@H](C(=O)O1)[C@]34O)O2 [IVM AGLYCONE] |  | 6.4 nM |  |  |  | 0.5 p.p.m. |  | >6.25 p.p.m. | 
20 | CC[C@H](C)[C@H]1O[C@]2(CC[C@@H]1C)C[C@@H]1C[C@@H](C/C=C(\C)[C@H](I)[C@@H](C)/C=C/C=C3\CO[C@@H]4[C@H](O)C(C)=C[C@@H](C(=O)O1)[C@]34O)O2 |  | 2.4 nM |  | 1.25 p.p.m. | 0.5 mg/kg |  |  |  | 
21 | CC[C@H](C)[C@H]1O[C@]2(C=C[C@@H]1C)C[C@@H]1C[C@@H](C/C=C(\C)[C@@H](O[C@H]3C[C@H](OC)[C@@H](O[C@H]4C[C@H](OC)[C@@H](O)[C@H](C)O4)[C@H](C)O3)[C@@H](C)/C=C/C=C3\CO[C@@H]4[C@H](O)C(C)=C[C@@H](C(=O)O1)[C@]34O)O2 [ABAMECTIN COMPONENT B1A] | 0.1 nM |  |  |  |  | 0.05 p.p.m. | 0.03 mg/kg | 8 p.p.m. | 

Reference: ChEMBL document CHEMBL1124629, “Syntheses and biological activities of 13-substituted avermectin aglycons” (J Med Chem, 1989)
